We go through 14 compounds from ChEMBL document CHEMBL1126741 (J Med Chem, 1993).

One may read the Ki as a measure of affinity in units of concentration, obtained from inhibition or displacement. The ED50 is the dose at which the effect has come halfway, by size or by number of responders.

Assay [1] relates to Felis catus. Nature of the assay: (§1) Maximum decrease in sympathetic nerve discharge(SND) observed at 1 mg/kg dose in cat. Format: functional. Set-up: scale not given: the % may be the effect or the level left. The essentials: (§2)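 Chloralose-anesthetized mongrel cats (80 mg/kg iv), stereotaxic, femoral cannulation. SND integrated cumulatively; pretreatment value averaged over the last 10 min of a 1 h equilibration. Cumulative iv dosing from 0.01 up to 1.0 mg/kg every 20 min, read 15–20 min after each dose. Maximum SND decrease at 1 mg/kg expressed as % control (±SEM); n = 2–8 cats.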

A further assay deals with D(2) dopamine receptor (Homo sapiens, UniProt P14416). Nature of the assay: Displacement of [3H]U-86170 from human D2-dopamine receptor expressed in CHO K1 cells. Format: cell-based.
In assay [2] the test system is Mus musculus. As to the kind of experiment: Dose required to obtain hypothermic effect in mice following subcutaneous administration. In kind it is functional. The note with it: sc. The essentials: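 Charles River mice (18–22 g), housed singly, given 0.1-mL sc injections at doses spaced in half-log intervals. Rectal temperature read 20 min after injection. Responders were those of four mice per dose that dropped >1.1 °C. ED50 by Spearman–Karber, with 95% confidence intervals.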

Assay [3] relates to Mus musculus. As to the kind of experiment: Maximum obtainable hypothermic effect up to 30 mg/kg dose in mice expressed as temperature decrease in degree Centigrade. Format: functional. The essentials:
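Mice (Charles River, 18–22 g) dosed sc in 0.1 mL at doses up to 30 mg/kg. Rectal temperature measured 20 min after injection. The mean maximum temperature drop at 20 min is recorded as a crude index of efficacy.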

Assay [4] concerns Felis catus. As to the kind of experiment: Dose required to reduce sympathetic nerve discharge in cats following intravenous administration.
Assay [5] is described as follows: Dose to reduce neuronal firing against 5-HT cells in rats (iv). Format: functional. The settings on record: Rattus norvegicus. The essentials: (§3)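 Male Sprague-Dawley rats (250-350 g) anaesthetised with chloral hydrate 400 mg/kg. Extracellular single-unit firing was recorded by glass microelectrode (pontamine sky blue in 2 M NaCl) from 5-HT cells in dorsal raphe or DA cells in substantia nigra pars compacta, with drug given iv. Cell sites were confirmed histologically by dye mark. ED50 is the dose inhibiting firing by 50%, in µg/kg ±SEM, with n animals.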

The test system of assay [6] is Felis catus. As to the kind of experiment: Dose required to reduce sympathetic nerve discharge in cat following intravenous administration. Format: functional. The essentials:
(§4)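 Mongrel cats (2.5-4.0 kg) anaesthetised with chloralose 80 mg/kg iv, in a stereotaxic frame, femoral artery and vein cannulated. SND was quantified by cumulative integration of slow waves, with a 1 h equilibration and baseline taken over the last 10 min. Cumulative iv doses of 0.01, 0.03, 0.1, 0.3 and 1.0 mg/kg were given every 20 min, each read 15-20 min post-dose. ED50 is the dose reducing SND to 50% of pretreatment (95% CI). Maximum decrease at 1 mg/kg is given as % control ±SEM.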

Assay [7] has as its system Felis catus. Nature of the assay: Maximum decrease in sympathetic nerve discharge(SND) +/-SEM observed at 1 mg/kg dose in cat. In kind it is functional. Set-up: scale not given: the % may be the effect or the level left. Summed up:
as §2

Assay [8] concerns Felis catus. The description is as §1. In kind it is functional. The arrangement: scale not given: the % may be the effect or the level left. The essentials: as §4
The source holds these as a separate data set.

Assay [9] can be described thus: Dose to reduce neuronal firing against DA cells (antagonist) in rats (iv). In kind it is functional. The note with it: Rattus norvegicus.
Assay [10] deals with Felis catus. As to the kind of experiment: Dose required to completely shut off sympathetic nerve discharge in cat following intravenous administration. Format: functional.
Assay [11] is described as follows: Dose to reduce neuronal firing against DA cells in rats (iv). In kind it is functional. The settings on record: Rattus norvegicus. Summed up:
as §3

Chain of D(2) dopamine receptor (P14416 whole entry): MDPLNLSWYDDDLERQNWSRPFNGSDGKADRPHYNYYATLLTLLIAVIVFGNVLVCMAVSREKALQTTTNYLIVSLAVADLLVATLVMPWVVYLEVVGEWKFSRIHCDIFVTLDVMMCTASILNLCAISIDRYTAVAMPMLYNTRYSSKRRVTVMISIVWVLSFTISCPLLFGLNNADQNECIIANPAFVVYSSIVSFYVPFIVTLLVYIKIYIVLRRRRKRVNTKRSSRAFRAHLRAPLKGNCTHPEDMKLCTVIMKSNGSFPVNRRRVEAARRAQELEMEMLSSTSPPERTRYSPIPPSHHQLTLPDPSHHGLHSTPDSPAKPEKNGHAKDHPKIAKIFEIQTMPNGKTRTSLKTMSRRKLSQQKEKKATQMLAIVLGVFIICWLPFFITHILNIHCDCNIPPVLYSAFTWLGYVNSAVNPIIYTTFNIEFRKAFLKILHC

In the assay with Felis catus [1], `CCCN(CCC)[C@H]1CCc2ccc3[nH]c(C#N)cc3c2C1` displayed a Control of 0%. The Ki at D(2) dopamine receptor was found to be 896 nM. Also, the figures for the median effective dose (ED50) with Mus musculus [2] and in the assay on Felis catus [4] were 1.3 mg/kg and 0.15 mg/kg, respectively. The same compound came in with a Temperature in the assay with Mus musculus [3] of 6.3 °C.

`CCCN(CCC)[C@@H]1CCc2ccc3[nH]c(C(N)=O)cc3c2C1`: the ED50 in [5] was greater than 0.1 mg/kg; with Felis catus [6], 0.19 mg/kg; with Mus musculus [2], 0.6 mg/kg. Also, the Control in the assay with Felis catus [7] is on record as 0%. The inhibitory constant (Ki) at D(2) dopamine receptor was determined as 215 nM. This compound returned a Temperature in the assay on Mus musculus [3] of 3.3 °C.

`CCCN(CCCCN1C(=O)CC(C)(C)CC1=O)[C@@H]1CCc2ccc3[nH]c(C(N)=O)cc3c2C1` came in with a Control with Felis catus [1] of 22%. On D(2) dopamine receptor, this compound displayed a Ki of 38 nM. In addition, the figures for the ED50 in the assay with Mus musculus [2] and with Felis catus [4] were 9.7 mg/kg and 0.41 mg/kg, respectively. This compound came in with a Temperature in the assay with Mus musculus [3] of 2.8 °C.

`CCCN(CC1CC1)[C@H]1CCc2ccc3[nH]c(C(N)=O)cc3c2C1`: the Control in the assay on Felis catus [1] stood at 14%. Also, on D(2) dopamine receptor, the inhibition constant (Ki) is greater than 1000 nM. Besides, the median effective dose (ED50) in the assay with Mus musculus [2] was 9.7 mg/kg; in the assay on Felis catus [4], 0.4 mg/kg. In addition, the Temperature with Mus musculus [3] worked out at 3.3 °C.

In turn, `CCCN(CCCCN1C(=O)CC(C)(C)CC1=O)[C@@H]1CCc2ccc3[nH]c(C#N)cc3c2C1` returned a Control with Felis catus [1] of 0%. Besides, at D(2) dopamine receptor, the Ki was determined as 44 nM. Besides, the 50% effective dose (ED50) with Mus musculus [2] was 0.13 mg/kg; with Felis catus [4], 0.01 mg/kg. This compound showed a Temperature in the assay with Mus musculus [3] of 6.8 °C.

The compound `CCCN[C@@H]1CCc2ccc3[nH]c(C(N)=O)cc3c2C1` registered an inhibitory constant (Ki) at D(2) dopamine receptor of 857 nM. The compound further had an ED50 in the assay with Mus musculus [2] of 2.3 mg/kg. The compound further yielded a Temperature in the assay with Mus musculus [3] of 2.4 °C.

For the compound `CCCN(CCC)[C@H]1CCc2ccc3[nH]c(C(N)=O)cc3c2C1`, the 50% effective dose (ED50) was greater than 0.1 mg/kg in [5], 0.19 mg/kg with Felis catus [6] and 1 mg/kg in the assay with Mus musculus [2]. The same compound registered a Control in the assay with Felis catus [1] of 10%. The compound further came in with a Ki on D(2) dopamine receptor greater than 1000 nM. Moreover, in the assay with Mus musculus [3], the Temperature came out at 2.2 °C.

Regarding `CCCN(CCCCN1C(=O)CC(C)(C)CC1=O)[C@H]1CCc2ccc3[nH]c(C(N)=O)cc3c2C1`, affinity at D(2) dopamine receptor was put at a Ki of 914 nM. This compound came in with a median effective dose (ED50) in the assay with Mus musculus [2] of 4.1 mg/kg. Besides, the Temperature in the assay on Mus musculus [3] stood at 2.2 °C.

In turn, `CCCN(CC1CC1)[C@@H]1CCc2ccc3[nH]c(C(N)=O)cc3c2C1` showed a Control in the assay on Felis catus [1] of 43%. Further, the inhibition constant Ki at D(2) dopamine receptor came to 389 nM. Further, the ED50 was 2.3 mg/kg in the assay with Mus musculus [2] and 0.9 mg/kg in the assay on Felis catus [4]. The compound also showed a Temperature in the assay with Mus musculus [3] of 4 °C.

Turning to `CCCN(CCCCN1C(=O)CC(C)(C)CC1=O)[C@H]1CCc2ccc3[nH]c(C#N)cc3c2C1`, the Ki at D(2) dopamine receptor was greater than 333 nM. The compound further yielded a median effective dose (ED50) in the assay with Mus musculus [2] of 3.1 mg/kg. This compound registered a Temperature with Mus musculus [3] of 3.9 °C.

At D(2) dopamine receptor, `CCCN[C@H]1CCc2ccc3[nH]c(C(N)=O)cc3c2C1` displayed a Ki greater than 1670 nM. Besides, the 50% effect level in the assay with Mus musculus [2] (ED50) was put at a dose of 17.3 mg/kg. Also, in the assay with Mus musculus [3], the Temperature is 1.8 °C.

Regarding `CCCN(CCC)[C@@H]1CCc2cccc(O)c2C1`, the 50% effective dose (ED50) in assay [5] came out at 0.0016 mg/kg; in assay [9] it was 0.74 mg/kg; in the assay with Mus musculus [2] it was 1 mg/kg; with Felis catus [4] it was 0.01 mg/kg. The compound also showed a Control in the assay with Felis catus [8] of 0%. The Temperature in the assay with Mus musculus [3] turned out to be 4 °C.

`O=C1CC2(CCCC2)CC(=O)N1CCCCN1CCN(c2ncccn2)CC1` [BUSPIRONE]: the median effective dose (ED50) was 0.0154 mg/kg in [5], 0.08 mg/kg with Felis catus [6], 0.0113 mg/kg in assay [9] and 3 mg/kg in the assay on Mus musculus [2]. The compound further displayed a Control in the assay with Felis catus [1] of 43%. Besides, the Temperature in the assay on Mus musculus [3] was 1.9 °C.

Turning to `CCCN(CCC)[C@@H]1CCc2ccc3[nH]c(C#N)cc3c2C1` [U-92,016-A], the median effective dose (ED50) was 0.0034 mg/kg in assay [5]; 0.03 mg/kg with Felis catus [10]; 0.017 mg/kg in the assay on Felis catus [6]; 0.084 mg/kg in [11]; 0.04 mg/kg in the assay with Mus musculus [2]. Moreover, in the assay with Felis catus [1], the Control came out at 0%. The same compound yielded an inhibition constant (Ki) on D(2) dopamine receptor of 35 nM. For the same compound, the Temperature with Mus musculus [3] was 7.2 °C.
